# ChEMBL document CHEMBL5058577, “EUbOPEN Chemogenomics Library 2 (Multiplex)” (2022)
# System: Fibroblast
# Assay: Multiplex assay against human fibroblast
# Format: toxicity, cell-based
# How it was run: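 Tubulin, mitochondrial-mass and membrane-permeability phenotypes are per cents of healthy-nucleus cells. Cells were gated by CellPathfinder machine learning into Hoechst high-intensity objects or normal cells, normal cells into healthy, pyknosed or fragmented nuclei, and pyknosed cells into mitotic or apoptotic. Before that, live cells stained at seeding with Hoechst33342, BioTracker Green Microtubule Cytoskeleton Dye, MitoTracker Red and Annexin V Alexa Fluor 680 were imaged on a CQ1 microscope at 37°C and 5% CO2 after compound addition.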
# [1] = 12 h, 1 µM, compound concentration 1 uM, replicate 1
# [2] = 12 h, 1 µM, compound concentration 1 uM, replicate 2
# [3] = 12 h, 10 µM, compound concentration 10 uM, replicate 1
# [4] = 12 h, 10 µM, compound concentration 10 uM, replicate 2
# [5] = 24 h, 1 µM, compound concentration 1 uM, replicate 1
# [6] = 24 h, 1 µM, compound concentration 1 uM, replicate 2
# [7] = 24 h, 10 µM, compound concentration 10 uM, replicate 1
# [8] = 24 h, 10 µM, compound concentration 10 uM, replicate 2
# [9] = 48 h, 1 µM, compound concentration 1 uM, replicate 1
# [10] = 48 h, 1 µM, compound concentration 1 uM, replicate 2
# [11] = 48 h, 10 µM, compound concentration 10 uM, replicate 1
# [12] = 48 h, 10 µM, compound concentration 10 uM, replicate 2
smiles,measurement,setting,value
C[C@H](NC(=O)c1c(C(F)F)nn(C)c1Oc1cccc(C(F)(F)F)c1)c1ccc(C(=O)O)cc1 [PALUPIPRANT],Population Apoptotic (%),[1],26%
same,Population Fragmented Nuclei (%),[1],29%
same,Population Healthy Nuclei (%),[1],57%
same,Population Hoechst High Intensity Objects (%),[1],5%
same,Population Membrane Permeable-Phenotype (%),[1],0%
same,Population Mitochondria Different-Phenotype (%),[1],4%
same,Population Mitotic Cells (%),[1],73%
same,Population Normal (%),[1],94%
same,Population Pyknosed Nuclei (%),[1],12%
same,Population Tubulin-Different-Phenotype (%),[1],23%
same,Total Cell Count,[1],187
same,Population Apoptotic (%),[2],24%
same,Population Fragmented Nuclei (%),[2],23%
same,Population Healthy Nuclei (%),[2],52%
same,Population Hoechst High Intensity Objects (%),[2],6%
same,Population Membrane Permeable-Phenotype (%),[2],11%
same,Population Mitochondria Different-Phenotype (%),[2],6%
same,Population Mitotic Cells (%),[2],75%
same,Population Normal (%),[2],93%
same,Population Pyknosed Nuclei (%),[2],23%
same,Population Tubulin-Different-Phenotype (%),[2],55%
same,Total Cell Count,[2],148
same,Population Apoptotic (%),[3],45%
same,Population Fragmented Nuclei (%),[3],13%
same,Population Healthy Nuclei (%),[3],70%
same,Population Hoechst High Intensity Objects (%),[3],2%
same,Population Membrane Permeable-Phenotype (%),[3],2%
same,Population Mitochondria Different-Phenotype (%),[3],6%
same,Population Mitotic Cells (%),[3],55%
same,Population Normal (%),[3],97%
same,Population Pyknosed Nuclei (%),[3],16%
same,Population Tubulin-Different-Phenotype (%),[3],45%
same,Total Cell Count,[3],126
same,Population Apoptotic (%),[4],35%
same,Population Fragmented Nuclei (%),[4],42%
same,Population Healthy Nuclei (%),[4],35%
same,Population Hoechst High Intensity Objects (%),[4],14%
same,Population Membrane Permeable-Phenotype (%),[4],13%
same,Population Mitochondria Different-Phenotype (%),[4],13%
same,Population Mitotic Cells (%),[4],64%
same,Population Normal (%),[4],85%
same,Population Pyknosed Nuclei (%),[4],22%
same,Population Tubulin-Different-Phenotype (%),[4],60%
same,Total Cell Count,[4],149
same,Population Apoptotic (%),[5],40%
same,Population Fragmented Nuclei (%),[5],32%
same,Population Healthy Nuclei (%),[5],58%
same,Population Hoechst High Intensity Objects (%),[5],5%
same,Population Membrane Permeable-Phenotype (%),[5],1%
same,Population Mitochondria Different-Phenotype (%),[5],4%
same,Population Mitotic Cells (%),[5],60%
same,Population Normal (%),[5],94%
same,Population Pyknosed Nuclei (%),[5],8%
same,Population Tubulin-Different-Phenotype (%),[5],15%
same,Total Cell Count,[5],178
same,Population Apoptotic (%),[6],42%
same,Population Fragmented Nuclei (%),[6],26%
same,Population Healthy Nuclei (%),[6],53%
same,Population Hoechst High Intensity Objects (%),[6],7%
same,Population Membrane Permeable-Phenotype (%),[6],8%
same,Population Mitochondria Different-Phenotype (%),[6],5%
same,Population Mitotic Cells (%),[6],57%
same,Population Normal (%),[6],92%
same,Population Pyknosed Nuclei (%),[6],20%
same,Population Tubulin-Different-Phenotype (%),[6],51%
same,Total Cell Count,[6],141
same,Population Apoptotic (%),[7],60%
same,Population Fragmented Nuclei (%),[7],18%
same,Population Healthy Nuclei (%),[7],62%
same,Population Hoechst High Intensity Objects (%),[7],5%
same,Population Membrane Permeable-Phenotype (%),[7],2%
same,Population Mitochondria Different-Phenotype (%),[7],7%
same,Population Mitotic Cells (%),[7],39%
same,Population Normal (%),[7],94%
same,Population Pyknosed Nuclei (%),[7],18%
same,Population Tubulin-Different-Phenotype (%),[7],35%
same,Total Cell Count,[7],131
same,Population Apoptotic (%),[8],38%
same,Population Fragmented Nuclei (%),[8],40%
same,Population Healthy Nuclei (%),[8],42%
same,Population Hoechst High Intensity Objects (%),[8],10%
same,Population Membrane Permeable-Phenotype (%),[8],13%
same,Population Mitochondria Different-Phenotype (%),[8],3%
same,Population Mitotic Cells (%),[8],61%
same,Population Normal (%),[8],89%
same,Population Pyknosed Nuclei (%),[8],17%
same,Population Tubulin-Different-Phenotype (%),[8],51%
same,Total Cell Count,[8],138
same,Population Apoptotic (%),[9],53%
same,Population Fragmented Nuclei (%),[9],34%
same,Population Healthy Nuclei (%),[9],57%
same,Population Hoechst High Intensity Objects (%),[9],11%
same,Population Membrane Permeable-Phenotype (%),[9],0%
same,Population Mitochondria Different-Phenotype (%),[9],4%
same,Population Mitotic Cells (%),[9],46%
same,Population Normal (%),[9],88%
same,Population Pyknosed Nuclei (%),[9],7%
same,Population Tubulin-Different-Phenotype (%),[9],29%
same,Total Cell Count,[9],184
same,Population Fragmented Nuclei (%),[10],30%
same,Population Healthy Nuclei (%),[10],50%
same,Population Hoechst High Intensity Objects (%),[10],3%
same,Population Membrane Permeable-Phenotype (%),[10],4%
same,Population Normal (%),[10],96%
same,Population Pyknosed Nuclei (%),[10],19%
same,Population Tubulin-Different-Phenotype (%),[10],53%
same,Total Cell Count,[10],147
same,Population Apoptotic (%),[11],73%
same,Population Fragmented Nuclei (%),[11],20%
same,Population Healthy Nuclei (%),[11],60%
same,Population Hoechst High Intensity Objects (%),[11],4%
same,Population Membrane Permeable-Phenotype (%),[11],1%
same,Population Mitochondria Different-Phenotype (%),[11],8%
same,Population Mitotic Cells (%),[11],26%
same,Population Normal (%),[11],95%
same,Population Pyknosed Nuclei (%),[11],18%
same,Population Tubulin-Different-Phenotype (%),[11],46%
same,Total Cell Count,[11],130
same,Population Apoptotic (%),[12],60%
same,Population Fragmented Nuclei (%),[12],45%
same,Population Healthy Nuclei (%),[12],45%
same,Population Hoechst High Intensity Objects (%),[12],13%
same,Population Membrane Permeable-Phenotype (%),[12],10%
same,Population Mitochondria Different-Phenotype (%),[12],6%
same,Population Mitotic Cells (%),[12],40%
same,Population Normal (%),[12],86%
same,Population Pyknosed Nuclei (%),[12],9%
same,Population Tubulin-Different-Phenotype (%),[12],50%
same,Total Cell Count,[12],122
